Measured values from ChEMBL document CHEMBL4270642, “Boronic ester-linked macrocyclic lipopeptides as serine protease inhibitors targeting Escherichia coli type I signal peptidase” (Eur J Med Chem, 2018).
Values after ≈ are worked out from the molar mass of the structure shown.

Experiments:
[1] = Hemolytic activity in human RBC at 100 uM after 45 mins by spectrophotometric method relative to control; format: ADME, cell-based, Erythrocyte; details: red blood cells (erythrocytes), read-out: Activity
Procedure, shortened: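 Heparinized human blood; red cells washed three times in Tyrode buffer pH 7.4. Compound at 100 µM final with 1% DMSO and 50% RBC, shaken (250 rpm) 45 min at 37 °C. Cells pelleted (1000 × g, 10 min); supernatant haemoglobin at 540 nm. Percent lysis relative to buffer-only and 2% Triton X-100 controls.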

Signal peptidase I = Signal peptidase I (Escherichia coli K-12, UniProt P00803); assay: Inhibition of Escherichia coli type 1 signal peptidase lepB preincubated for 10 mins followed by Dabcyl-VGGTATAYGAFSRPGLE-(EDANS)-OH substrate addition measured after 2 hrs by FRET based assay
Procedure, shortened: (§1)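 EcLepB (about 50 nM estimated) preincubated 10 min with compound. Reaction started with Dabcyl/EDANS FRET peptide at 8 µM final (Km 20 µM). Fluorescence followed continuously at 535 nm, 22 °C, for 2 h. Cleavage rates plotted against inhibitor concentration; IC50 from non-linear regression of sigmoidal dose-response curves.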

Escherichia coli [2] = assay: Antibacterial activity against Escherichia coli ATCC 25922 after 16 to 20 hrs by broth microdilution method; format: functional
Procedure, shortened: (§2)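 Broth microdilution in cation-adjusted Mueller-Hinton II per EUCAST/CLSI; two-fold compound series 64 down to 0.25 µg/mL final. Inoculum from fresh colonies (non-selective agar, 18-24 h, 35 ± 2 °C), adjusted to 0.5 McFarland, diluted to about 5 × 10^5 CFU/mL final. Static incubation 16-20 h at 35 ± 2 °C; MIC read visually as complete growth inhibition against medium-only wells.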

Escherichia coli [3] = assay: Antibacterial activity against tolC deficient Escherichia coli CH3130 after 16 to 20 hrs by broth microdilution method; format: functional; procedure, shortened: as §2
Escherichia coli [4] = assay: Antibacterial activity against Escherichia coli D22 CGSG 5163 harboring Ips mutant after 16 to 20 hrs by broth microdilution method; format: functional
Procedure, shortened: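 Broth microdilution in cation-adjusted Mueller-Hinton II broth, following EUCAST and CLSI guidelines. Two-fold series at final concentrations 64 down to 0.25 µg/mL, with medium-only and growth controls. Inoculum from fresh colonies (18-24 h, 35 °C ± 2 °C) adjusted to 0.5 McFarland, final ≈5 × 10^5 CFU/mL. Plates incubated unshaken 16-20 h at 35 °C ± 2 °C. MIC read visually as complete inhibition of growth.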

Pseudomonas aeruginosa [5] = assay: Antibacterial activity against Pseudomonas aeruginosa PAO1 after 16 to 20 hrs by broth microdilution method; format: functional; procedure, shortened: as §2
Pseudomonas aeruginosa [6] = assay: Antibacterial activity against efflux defective Pseudomonas aeruginosa PAO750 after 16 to 20 hrs by broth microdilution method; format: functional; procedure, shortened: as §2
Klebsiella pneumoniae = assay: Antibacterial activity against Klebsiella pneumoniae ATCC 13883 after 16 to 20 hrs by broth microdilution method; format: functional; procedure, shortened: as §2
HepG2 = assay: Cytotoxicity against human HepG2 cells after 72 hrs by FMSA; format: cell-based; details: HepG2, 72 h
Procedure, shortened: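 HepG2 (ATCC) grown in EMEM with 10% FBS, pen/strep, 2 mM L-glutamine, used up to 20 passages. Seeded at 1000 cells/well, cultured overnight, then dosed acoustically from DMSO stocks. Eight two-fold dilutions in duplicate from top 64 or 32 µM; 72 h at 37 °C, 5% CO2. Fluorescein diacetate hydrolysis read at ex 485/em 530 nm; IC50 by non-linear regression.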

Acinetobacter baumannii = assay: Antibacterial activity against Acinetobacter baumannii ATCC 19606 after 16 to 20 hrs by broth microdilution method; format: functional; details: ATCC 19606 = CIP 70.34 = JCM 6841; procedure, shortened: as §2
Staphylococcus aureus = assay: Antibacterial activity against Staphylococcus aureus ATCC 29213 after 16 to 20 hrs by broth microdilution method; format: functional; procedure, shortened: as §2
[7] = biological target: Signal peptidase I (Escherichia coli K-12) (UniProt P00803); assay: Inhibition of Escherichia coli type 1 signal peptidase lepB assessed as residual activity at 10 uM preincubated for 10 mins followed by Dabcyl-VGGTATAYGAFSRPGLE-(EDANS)-OH substrate addition measured after 2 hrs by FRET based assay (reference value: 100%); procedure, shortened: as §1
[8] = biological target: Signal peptidase I (Escherichia coli K-12) (UniProt P00803); assay: Inhibition of Escherichia coli type 1 signal peptidase lepB assessed as residual activity at 5 uM preincubated for 10 mins followed by Dabcyl-VGGTATAYGAFSRPGLE-(EDANS)-OH substrate addition measured after 2 hrs by FRET based assay (reference value: 100%); procedure, shortened: as §1
[9] = biological target: Signal peptidase I (Escherichia coli K-12) (UniProt P00803); assay: Inhibition of Escherichia coli type 1 signal peptidase lepB assessed as residual activity at 2.5 uM preincubated for 10 mins followed by Dabcyl-VGGTATAYGAFSRPGLE-(EDANS)-OH substrate addition measured after 2 hrs by FRET based assay (reference value: 100%); procedure, shortened: as §1
[10] = biological target: Signal peptidase I (Escherichia coli K-12) (UniProt P00803); assay: Inhibition of Escherichia coli type 1 signal peptidase lepB assessed as residual activity at 1.25 uM preincubated for 10 mins followed by Dabcyl-VGGTATAYGAFSRPGLE-(EDANS)-OH substrate addition measured after 2 hrs by FRET based assay (reference value: 100%); procedure, shortened: as §1
[11] = biological target: Signal peptidase I (Escherichia coli K-12) (UniProt P00803); assay: Inhibition of Escherichia coli type 1 signal peptidase lepB assessed as residual activity at 0.625 uM preincubated for 10 mins followed by Dabcyl-VGGTATAYGAFSRPGLE-(EDANS)-OH substrate addition measured after 2 hrs by FRET based assay (reference value: 100%); procedure, shortened: as §1
[12] = biological target: Signal peptidase I (Escherichia coli K-12) (UniProt P00803); assay: Inhibition of Escherichia coli type 1 signal peptidase lepB assessed as residual activity at 0.3125 uM preincubated for 10 mins followed by Dabcyl-VGGTATAYGAFSRPGLE-(EDANS)-OH substrate addition measured after 2 hrs by FRET based assay (reference value: 100%); procedure, shortened: as §1
[13] = biological target: Signal peptidase I (Escherichia coli K-12) (UniProt P00803); assay: Inhibition of Escherichia coli type 1 signal peptidase lepB assessed as residual activity at 0.1563 uM preincubated for 10 mins followed by Dabcyl-VGGTATAYGAFSRPGLE-(EDANS)-OH substrate addition measured after 2 hrs by FRET based assay (reference value: 100%); procedure, shortened: as §1
[14] = biological target: Signal peptidase I (Escherichia coli K-12) (UniProt P00803); assay: Inhibition of Escherichia coli type 1 signal peptidase lepB assessed as residual activity at 0.0781 uM preincubated for 10 mins followed by Dabcyl-VGGTATAYGAFSRPGLE-(EDANS)-OH substrate addition measured after 2 hrs by FRET based assay (reference value: 100%); procedure, shortened: as §1
[15] = biological target: Signal peptidase I (Escherichia coli K-12) (UniProt P00803); assay: Inhibition of Escherichia coli type 1 signal peptidase lepB assessed as residual activity at 0.0391 uM preincubated for 10 mins followed by Dabcyl-VGGTATAYGAFSRPGLE-(EDANS)-OH substrate addition measured after 2 hrs by FRET based assay (reference value: 100%); procedure, shortened: as §1
[16] = biological target: Signal peptidase I (Escherichia coli K-12) (UniProt P00803); assay: Inhibition of Escherichia coli type 1 signal peptidase lepB assessed as residual activity at 0.0195 uM preincubated for 10 mins followed by Dabcyl-VGGTATAYGAFSRPGLE-(EDANS)-OH substrate addition measured after 2 hrs by FRET based assay (reference value: 100%); procedure, shortened: as §1
[17] = biological target: Signal peptidase I (Escherichia coli K-12) (UniProt P00803); assay: Inhibition of Escherichia coli type 1 signal peptidase lepB assessed as residual activity at 0.0098 uM preincubated for 10 mins followed by Dabcyl-VGGTATAYGAFSRPGLE-(EDANS)-OH substrate addition measured after 2 hrs by FRET based assay (reference value: 100%); procedure, shortened: as §1
[18] = biological target: Signal peptidase I (Escherichia coli K-12) (UniProt P00803); assay: Inhibition of Escherichia coli type 1 signal peptidase lepB assessed as residual activity at 0.0049 uM preincubated for 10 mins followed by Dabcyl-VGGTATAYGAFSRPGLE-(EDANS)-OH substrate addition measured after 2 hrs by FRET based assay (reference value: 100%); procedure, shortened: as §1
[19] = biological target: Signal peptidase I (Escherichia coli K-12) (UniProt P00803); assay: Inhibition of Escherichia coli type 1 signal peptidase lepB assessed as residual activity at 0.0024 uM preincubated for 10 mins followed by Dabcyl-VGGTATAYGAFSRPGLE-(EDANS)-OH substrate addition measured after 2 hrs by FRET based assay (reference value: 100%); procedure, shortened: as §1
[20] = biological target: Signal peptidase I (Escherichia coli K-12) (UniProt P00803); assay: Inhibition of Escherichia coli type 1 signal peptidase lepB assessed as residual activity at 0.0012 uM preincubated for 10 mins followed by Dabcyl-VGGTATAYGAFSRPGLE-(EDANS)-OH substrate addition measured after 2 hrs by FRET based assay (reference value: 100%); procedure, shortened: as §1
[21] = biological target: Signal peptidase I (Escherichia coli K-12) (UniProt P00803); assay: Inhibition of Escherichia coli type 1 signal peptidase lepB assessed as residual activity at 0.0006 uM preincubated for 10 mins followed by Dabcyl-VGGTATAYGAFSRPGLE-(EDANS)-OH substrate addition measured after 2 hrs by FRET based assay (reference value: 100%); procedure, shortened: as §1

Signal peptidase I (Escherichia coli K-12), sequence (P00803 whole entry): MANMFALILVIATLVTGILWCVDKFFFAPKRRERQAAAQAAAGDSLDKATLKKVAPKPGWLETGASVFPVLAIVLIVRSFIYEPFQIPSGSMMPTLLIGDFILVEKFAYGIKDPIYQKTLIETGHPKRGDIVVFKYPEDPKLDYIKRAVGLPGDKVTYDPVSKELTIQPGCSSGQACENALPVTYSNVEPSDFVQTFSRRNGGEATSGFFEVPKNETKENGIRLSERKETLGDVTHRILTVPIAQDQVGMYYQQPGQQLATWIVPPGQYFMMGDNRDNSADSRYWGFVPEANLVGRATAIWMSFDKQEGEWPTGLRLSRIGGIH
Signal peptidase I, sequence (P00803 whole entry): as above

Compound: CCCCCCc1ccc(-c2ccc(C(=O)N[C@@H](CCCN)C(=O)N(C)[C@H](C(=O)N[C@@H](C)C(=O)N[C@H]3Cc4cn(nn4)CCCN4C[C@@H]5OB(O[C@@H]5C4)[C@H](C)NC3=O)[C@@H](C)O)cc2)cc1
- hemolysis at 0.75 h, 100 µM [1]: 9.6%
- IC50 (Signal peptidase I): 0.098 µM
- MIC (Escherichia coli [2]): 64 µg/mL (≈ 71.2 µM)
- MIC (Escherichia coli [3]): 16 µg/mL (≈ 17.8 µM)
- MIC (Escherichia coli [4]): 32 µg/mL (≈ 35.6 µM)
- MIC (Pseudomonas aeruginosa [5]): > 64 µg/mL
- MIC (Pseudomonas aeruginosa [6]): 64 µg/mL (≈ 71.2 µM)
- MIC (Klebsiella pneumoniae): 32 µg/mL (≈ 35.6 µM)
- IC50 (HepG2): 8.5 µM
- MIC (Acinetobacter baumannii): 64 µg/mL (≈ 71.2 µM)
- MIC (Staphylococcus aureus): 32 µg/mL (≈ 35.6 µM)
- Activity [7]: 3.7%
- Activity [8]: 8%
- Activity [9]: 18.2%
- Activity [10]: 23.6%
- Activity [11]: 30.7%
- Activity [12]: 34.2%
- Activity [13]: 40%
- Activity [14]: 52.1%
- Activity [15]: 69.9%
- Activity [16]: 75.7%
- Activity [17]: 88.1%
- Activity [18]: 92.7%
- Activity [19]: 95.7%
- Activity [20]: 95.3%
- Activity [21]: 95.8%
